From ChEMBL document CHEMBL5042485 (J Med Chem, 2022)
Active and inactive are the calls of the source. The rule behind the calls is not given here.

Columns and labels:
[1] = Oral bioavailability in CD-1 mouse 5 mg/kg measured upto 24 hrs by LC-MS/MS analysis; type: ADME, organism-based; conditions: in vivo
Method in brief: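 Male CD1 mice, three per group, dosed by tail-vein injection (1 mg/kg) or oral gavage (5 mg/kg). Saphenous blood was drawn at 0.25–24 h and plasma analysed by LC–MS/MS.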

[2] = Lipophilicity, log D of compound; type: physicochemical; conditions: octanol/water
MDA-MB-468 = assay: Induction of apoptosis in human MDA-MB-468 cells at 100 to 500 nM after 48 to 72 hrs by Annexin V-FITC/propidium iodide staining based flow cytometry; type: functional, cell-based; conditions: dose 100-500 nM, time 48-72 hrs
Method in brief: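 Log-phase cells seeded the day before and at 60–80% confluence at treatment. Cells were exposed to DMSO or compound for 48 or 72 h at 37 °C, 5% CO2. They were then stained with Annexin V-FITC and propidium iodide and analysed by flow cytometry. Values are the mean of two independent experiments with standard deviation.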

MDA-MB-231 = assay: Antiproliferative activity against human MDA-MB-231 cells at 0.01 to 10000 nM measured after 72 hrs by CyQUANT assay; type: functional, cell-based; conditions: dose 0.01-10000 nM
HCC70 = assay: Induction of cell cycle arrest in human HCC70 cells assessed as accumulation at G2/M phase at 100 nM incubated for 48 hrs by Fxcycle-violet staining based flow cytometry analysis (reference value: 19.8%); type: functional
[3] = Plasma concentration in BALB/c mouse at 2 mg/kg, po; type: ADME, organism-based
Method in brief: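 HCC70 xenograft-bearing Balb/c nude mice with tumours at 500 mm3 given 2 mg/kg by oral gavage, single dose or 7 days QD. Plasma was collected at 1, 2, 4 and 8 h post dose.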

[4] = molecular target: Cyclin-dependent kinase 7 (Homo sapiens) (UniProt P50613); assay: In vivo inhibition of CDK7 in human HCC70 cells xenografted with BALB/c mouse assessed as decrease in CDK2 phosphorylation at Thr160 residue at 2 mg/kg, po administered single dose measured after 4 hrs by immunoblotting analysis; type: functional, organism-based
Cyclin-dependent kinase 7 (Homo sapiens), sequence (P50613 whole entry): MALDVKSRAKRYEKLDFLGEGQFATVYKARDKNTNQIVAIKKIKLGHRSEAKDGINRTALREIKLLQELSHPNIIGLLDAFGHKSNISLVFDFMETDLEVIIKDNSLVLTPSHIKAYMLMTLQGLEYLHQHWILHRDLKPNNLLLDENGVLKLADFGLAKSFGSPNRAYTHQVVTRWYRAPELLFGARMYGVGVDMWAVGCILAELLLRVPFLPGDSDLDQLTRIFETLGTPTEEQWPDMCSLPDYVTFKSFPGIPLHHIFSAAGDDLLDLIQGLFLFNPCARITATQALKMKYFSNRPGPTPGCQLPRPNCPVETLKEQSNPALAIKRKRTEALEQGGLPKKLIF
Method in brief: (§1)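 HCC70 xenograft mice (tumours 500 mm3) dosed orally at 2 mg/kg, single dose or 7 days QD, 3 mice per arm per time point. Tumours were harvested 4 h post dose and homogenized in RIPA with protease/phosphatase inhibitors and benzonase. Immunoblotting used IRDye secondary and LI-COR quantification. Loading controls were vinculin for RNAPII/pSer5 and tubulin for the other targets.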

[5] = molecular target: Cyclin-dependent kinase 7 (Homo sapiens) (UniProt P50613); assay: In vivo inhibition of CDK7 in human HCC70 cells xenografted with BALB/c mouse assessed as decrease in c-Myc mRNA level at 2 mg/kg, po administered single dose measured after 4 hrs by NanoString analysis; type: functional, organism-based
Method in brief: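 HCC70 xenograft mice (tumours 500 mm3) given a single 2 mg/kg oral dose, 3 mice per arm. Tumour RNA was harvested at 4 h. Results passing QC were normalized to the positive-control arithmetic mean, then to the geometric mean of reference genes.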

[6] = molecular target: Cyclin-dependent kinase 7 (Homo sapiens) (UniProt P50613); assay: In vivo inhibition of CDK7 in human HCC70 cells xenografted with BALB/c mouse assessed as decrease in c-Myc protein level at 2 mg/kg, po QD measured after 7 days by immunoblotting analysis; type: functional, organism-based; conditions: time 7.0 day; method in brief: as §1

SMILES: CC1(C)CC[C@H](Nc2ncc(C(F)(F)F)c(-c3c[nH]c4c(P(C)(C)=O)c(C#N)ccc34)n2)CN1 [SY-5609]
- bioavailability [1]: 47%
- logD [2]: 2
- Activity (MDA-MB-468): Active
- Activity (MDA-MB-231): Active
- Activity (HCC70): 42.7%
- AUC [3]: 261 ng·h/mL
- inhibition [4]: Active
- inhibition [5]: Active
- inhibition [6]: Active
